ChEMBL document CHEMBL1137677, “Synthesis, pharmacological screening, quantum chemical and in vitro permeability studies of N-Mannich bases of benzimidazoles through bovine cornea” (Eur J Med Chem, 2009)

What was measured:
[1] = Apparent permeability across bovine cornea assessed as lag time of permeation by UV-visible spectrophotometer; type: ADME, tissue-based, Bos taurus; details: cattle
Outline: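 Fresh bovine cornea, taken within 1 h of sacrifice with lens and iris removed, was mounted in a side-by-side perfusion cell. Donor held 7 mL of drug in 0.01 M methanolic phosphate buffer, pH 7. Receptor was sampled 1 mL every 15 min for 3 h and replaced with buffer pre-equilibrated at 37 °C. Drug was quantified by UV-vis absorbance. Lag time is the time to reach a steady concentration gradient across the membrane.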

Rattus norvegicus [2] = test: Antiinflammatory activity in Wistar albino rat assessed as reduction in formalin-induced paw edema volume at 50 mg/kg, po administered 30 mins prior to formalin challenge measured after 30 mins by plethysmography; type: functional; parameters: scale not given: the % may be the effect or the level left
Outline: (§1)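 Standard-drug arm, given orally to Wistar albino rats 30 min before subplantar formalin (0.1 mL of 1% w/v). Paw volumes were measured by plethysmography at 30, 60, 90 and 120 min post-formalin and expressed as % reduction of edema.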

Rattus norvegicus [3] = test: Antiinflammatory activity in Wistar albino rat assessed as reduction in formalin-induced paw edema volume at 50 mg/kg, po administered 30 mins prior to formalin challenge measured after 60 mins by plethysmography; type: functional; parameters: scale not given: the % may be the effect or the level left; outline: as §1
Rattus norvegicus [4] = test: Antiinflammatory activity in Wistar albino rat assessed as reduction in formalin-induced paw edema volume at 50 mg/kg, po administered 30 mins prior to formalin challenge measured after 90 mins by plethysmography; type: functional; parameters: scale not given: the % may be the effect or the level left; outline: as §1
Rattus norvegicus [5] = test: Antiinflammatory activity in Wistar albino rat assessed as reduction in formalin-induced paw edema volume at 50 mg/kg, po administered 30 mins prior to formalin challenge measured after 120 mins by plethysmography; type: functional; parameters: scale not given: the % may be the effect or the level left; outline: as §1
[6] = Acute toxicity in po dosed Wistar albino mouse assessed as mortality after 24 hrs by Karber's arithmetical method; type: organism-based; details: in vivo
Outline: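 Wistar albino mice of either sex, six per group; compounds given orally by gavage as suspension in 1% carboxymethyl cellulose at 100, 200, 400, 800 or 1000 mg/kg. Mortality recorded over 24 h; LD50 calculated by Karber's arithmetical method.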

Mus musculus [7] = test: Analgesic activity in Wistar albino mouse assessed as protection against acetic acid-induced writhing at 100 mg/kg, po administered 30 mins prior to acetic acid challenge measured after 30 mins; type: functional
Outline: (§2)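 Wistar albino mice of either sex were dosed orally by gavage with a suspension in 1% carboxymethyl cellulose, 30 min before the writhing agent (0.6% v/v aqueous acetic acid, 1 mL/100 g). Writhings were counted over 30 min and expressed as percentage protection. Significance was tested by Student's t-test.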

Mus musculus [8] = test: Analgesic activity in Wistar albino mouse assessed as protection against acetic acid-induced writhing at 200 mg/kg, po administered 30 mins prior to acetic acid challenge measured after 30 mins; type: functional; outline: as §2
Rattus norvegicus [9] = test: Antiinflammatory activity in Wistar albino rat assessed as reduction in formalin-induced paw edema volume at 200 mg/kg, po administered 30 mins prior to formalin challenge measured after 30 mins by plethysmography; type: functional; parameters: scale not given: the % may be the effect or the level left
Outline: (§3)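 Wistar albino rats received the compound orally as a suspension in 1% carboxymethyl cellulose, 30 min before subplantar formalin (0.1 mL of 1% w/v). Paw volume was read by plethysmography at 30, 60, 90 and 120 min after formalin and expressed as % reduction of edema. Significance was tested by Student's t-test.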

Rattus norvegicus [10] = test: Antiinflammatory activity in Wistar albino rat assessed as reduction in formalin-induced paw edema volume at 200 mg/kg, po administered 30 mins prior to formalin challenge measured after 60 mins by plethysmography; type: functional; parameters: scale not given: the % may be the effect or the level left; outline: as §3
Rattus norvegicus [11] = test: Antiinflammatory activity in Wistar albino rat assessed as reduction in formalin-induced paw edema volume at 200 mg/kg, po administered 30 mins prior to formalin challenge measured after 90 mins by plethysmography; type: functional; parameters: scale not given: the % may be the effect or the level left; outline: as §3
Rattus norvegicus [12] = test: Antiinflammatory activity in Wistar albino rat assessed as reduction in formalin-induced paw edema volume at 200 mg/kg, po administered 30 mins prior to formalin challenge measured after 120 mins by plethysmography; type: functional; parameters: scale not given: the % may be the effect or the level left; outline: as §3
Mus musculus [13] = test: Analgesic activity in Wistar albino mouse assessed as protection against acetic acid-induced writhing at 20 mg/kg, po administered 30 mins prior to acetic acid challenge measured after 30 mins; type: functional; outline: as §2
Mus musculus [14] = test: Analgesic activity in Wistar albino mouse assessed as protection against acetic acid-induced writhing at 40 mg/kg, po administered 30 mins prior to acetic acid challenge measured after 30 mins; type: functional; outline: as §2
Rattus norvegicus [15] = test: Antiinflammatory activity in Wistar albino rat assessed as reduction in formalin-induced paw edema volume at 40 mg/kg, po administered 30 mins prior to formalin challenge measured after 30 mins by plethysmography; type: functional; parameters: scale not given: the % may be the effect or the level left; outline: as §3
Rattus norvegicus [16] = test: Antiinflammatory activity in Wistar albino rat assessed as reduction in formalin-induced paw edema volume at 40 mg/kg, po administered 30 mins prior to formalin challenge measured after 60 mins by plethysmography; type: functional; parameters: scale not given: the % may be the effect or the level left; outline: as §3
Rattus norvegicus [17] = test: Antiinflammatory activity in Wistar albino rat assessed as reduction in formalin-induced paw edema volume at 40 mg/kg, po administered 30 mins prior to formalin challenge measured after 90 mins by plethysmography; type: functional; parameters: scale not given: the % may be the effect or the level left; outline: as §3
Rattus norvegicus [18] = test: Antiinflammatory activity in Wistar albino rat assessed as reduction in formalin-induced paw edema volume at 40 mg/kg, po administered 30 mins prior to formalin challenge measured after 120 mins by plethysmography; type: functional; parameters: scale not given: the % may be the effect or the level left; outline: as §3

Compound	Tlag [1] [min]	LD50 at 24 h [6] [mg/kg]	Activity (Mus musculus [7]) [%]	Activity (Mus musculus [13]) [%]	Activity (Mus musculus [14]) [%]	Activity (Rattus norvegicus [15]) [%]	Activity (Rattus norvegicus [16]) [%]	Activity (Rattus norvegicus [17]) [%]	Activity (Rattus norvegicus [18]) [%]	also measured
c1ccc2[nH]cnc2c1 [BENZIMIDAZOLE]	18.81									
O=C(O)Cc1ccccc1Nc1c(Cl)cccc1Cl [DICLOFENAC]	3.36									Activity (Rattus norvegicus [2]): 48%; Activity (Rattus norvegicus [3]): 65%; Activity (Rattus norvegicus [4]): 64%; Activity (Rattus norvegicus [5]): 65%
CN(C)Cn1cnc2ccccc21	15.31	> 1000	25.87							Activity (Mus musculus [8]): 31.4%; Activity (Rattus norvegicus [9]): 48%; Activity (Rattus norvegicus [10]): 51%; Activity (Rattus norvegicus [11]): 64%; Activity (Rattus norvegicus [12]): 53%
CCN(CC)Cn1c(/C=C/c2ccccc2)nc2ccccc21	4.9	175		32.2	47.49	20	50	51	56	
C(=C\c1nc2ccccc2n1CN1CCCCC1)/c1ccccc1	4.51	180		29.56	43.8	48	56	59	62	
C(=C\c1nc2ccccc2[nH]1)/c1ccccc1	9.57									
Cc1nc2ccccc2[nH]1	11.68									
CCN(CC)Cn1cnc2ccccc21	16.79	> 1000	11.35							Activity (Mus musculus [8]): 43.8%; Activity (Rattus norvegicus [9]): 28%; Activity (Rattus norvegicus [10]): 59%; Activity (Rattus norvegicus [11]): 63%; Activity (Rattus norvegicus [12]): 61%
C(=C\c1nc2ccccc2n1CN1CCOCC1)/c1ccccc1	7.33	200		20.58	27.45	52	59	74	70	
CC(=O)Nc1ccc(O)cc1 [ACETAMINOPHEN]	1.55		47.76							
